Results taken from ChEMBL document CHEMBL4689842, “EUbOPEN Chemogenomics Library wave 1” (2021).

Test system: U2OS
Test: Multiplex assay against U2OS
Format: toxicity, cell-based
Conditions: human
Procedure, shortened: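 On a CQ1 microscope at 37°C and 5% CO2, live cells were imaged after compound addition. They had been stained at seeding with Hoechst33342, BioTracker Green Microtubule Cytoskeleton Dye, MitoTracker Red and Annexin V Alexa Fluor 680. CellPathfinder machine-learning gating assigned cells to Hoechst high-intensity objects or normal cells, normal cells to healthy, pyknosed or fragmented nuclei, and pyknosed cells to mitotic or apoptotic. Tubulin, mitochondrial-mass and membrane-permeability phenotypes are per cents of healthy-nucleus cells.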

[1] = 12 h, 1 µM, compound concentration 1 uM, replicate 1
[2] = 12 h, 1 µM, compound concentration 1 uM, replicate 2
[3] = 12 h, 10 µM, compound concentration 10 uM, replicate 1
[4] = 12 h, 10 µM, compound concentration 10 uM, replicate 2
[5] = 24 h, 1 µM, compound concentration 1 uM, replicate 1
[6] = 24 h, 1 µM, compound concentration 1 uM, replicate 2
[7] = 24 h, 10 µM, compound concentration 10 uM, replicate 1
[8] = 24 h, 10 µM, compound concentration 10 uM, replicate 2
[9] = 48 h, 1 µM, compound concentration 1 uM, replicate 1
[10] = 48 h, 1 µM, compound concentration 1 uM, replicate 2
[11] = 48 h, 10 µM, compound concentration 10 uM, replicate 1
[12] = 48 h, 10 µM, compound concentration 10 uM, replicate 2

In the case of `O=C1NC(=O)C(c2cnc3ccccn23)=C1c1cn2c3c(cc(F)cc13)CN(C(=O)N1CCCCC1)CC2` [LY-2090314], the “Population Apoptotic (%)” value [1] is reported as 37%, the “Population Fragmented Nuclei (%)” value [1] is reported as 8% and the “Population Healthy Nuclei (%)” value [1] is reported as 74%. The “Population Hoechst High Intensity Objects (%)” value [1] was 8%, the “Population Membrane Permeable-Phenotype (%)” value [1] was 5% and the “Population Mitochondria Different-Phenotype (%)” value [1] was 31%. The “Population Mitotic Cells (%)” value [1] was 62%, the “Population Normal (%)” value [1] was 91% and the “Population Pyknosed Nuclei (%)” value [1] was 17%. The “Population Tubulin-Different-Phenotype (%)” value [1] was 38%, the “Total Cell Count” value [1] was 121 and the “Population Apoptotic (%)” value [2] was 80%. For the same molecule, the “Population Fragmented Nuclei (%)” value [2] was 3%, the “Population Healthy Nuclei (%)” value [2] was 87% and the “Population Hoechst High Intensity Objects (%)” value [2] was 12%. For the same molecule, the “Population Membrane Permeable-Phenotype (%)” value [2] was 6%, the “Population Mitochondria Different-Phenotype (%)” value [2] was 16% and the “Population Mitotic Cells (%)” value [2] was 20%. For the same molecule, the “Population Normal (%)” value [2] was 87%, the “Population Pyknosed Nuclei (%)” value [2] was 9% and the “Population Tubulin-Different-Phenotype (%)” value [2] was 22%. The “Total Cell Count” value [2] was 85, the “Population Apoptotic (%)” value [3] was 60% and the “Population Fragmented Nuclei (%)” value [3] was 13%. For the same molecule, the “Population Healthy Nuclei (%)” value [3] was 73%, the “Population Hoechst High Intensity Objects (%)” value [3] was 18% and the “Population Membrane Permeable-Phenotype (%)” value [3] was 44%. The “Population Mitochondria Different-Phenotype (%)” value [3] was 95%, the “Population Mitotic Cells (%)” value [3] was 40% and the “Population Normal (%)” value [3] was 81%. For the same molecule, the “Population Pyknosed Nuclei (%)” value [3] was 13%, the “Population Tubulin-Different-Phenotype (%)” value [3] was 99% and the “Total Cell Count” value [3] was 153. The “Population Apoptotic (%)” value [4] was 100%, the “Population Fragmented Nuclei (%)” value [4] was 9% and the “Population Healthy Nuclei (%)” value [4] was 74%. The “Population Hoechst High Intensity Objects (%)” value [4] was 10%, the “Population Membrane Permeable-Phenotype (%)” value [4] was 40% and the “Population Mitochondria Different-Phenotype (%)” value [4] was 96%. For the same molecule, the “Population Mitotic Cells (%)” value [4] was 0%, the “Population Normal (%)” value [4] was 89% and the “Population Pyknosed Nuclei (%)” value [4] was 16%. For the same molecule, the “Population Tubulin-Different-Phenotype (%)” value [4] was 96%, the “Total Cell Count” value [4] was 63 and the “Population Apoptotic (%)” value [5] was 36%. The “Population Fragmented Nuclei (%)” value [5] was 13%, the “Population Healthy Nuclei (%)” value [5] was 64% and the “Population Hoechst High Intensity Objects (%)” value [5] was 3%. For the same molecule, the “Population Membrane Permeable-Phenotype (%)” value [5] was 3%, the “Population Mitochondria Different-Phenotype (%)” value [5] was 21% and the “Population Mitotic Cells (%)” value [5] was 63%. The “Population Normal (%)” value [5] was 96%, the “Population Pyknosed Nuclei (%)” value [5] was 21% and the “Population Tubulin-Different-Phenotype (%)” value [5] was 25%. For the same molecule, the “Total Cell Count” value [5] was 124, the “Population Apoptotic (%)” value [6] was 80% and the “Population Fragmented Nuclei (%)” value [6] was 4%. The “Population Healthy Nuclei (%)” value [6] was 87%, the “Population Hoechst High Intensity Objects (%)” value [6] was 13% and the “Population Membrane Permeable-Phenotype (%)” value [6] was 7%. For the same molecule, the “Population Mitochondria Different-Phenotype (%)” value [6] was 22%, the “Population Mitotic Cells (%)” value [6] was 20% and the “Population Normal (%)” value [6] was 86%. For the same molecule, the “Population Pyknosed Nuclei (%)” value [6] was 8%, the “Population Tubulin-Different-Phenotype (%)” value [6] was 18% and the “Total Cell Count” value [6] was 82. For the same molecule, the “Population Apoptotic (%)” value [7] was 71%, the “Population Fragmented Nuclei (%)” value [7] was 20% and the “Population Healthy Nuclei (%)” value [7] was 59%. For the same molecule, the “Population Hoechst High Intensity Objects (%)” value [7] was 18%, the “Population Membrane Permeable-Phenotype (%)” value [7] was 62% and the “Population Mitochondria Different-Phenotype (%)” value [7] was 98%. For the same molecule, the “Population Mitotic Cells (%)” value [7] was 28%, the “Population Normal (%)” value [7] was 81% and the “Population Pyknosed Nuclei (%)” value [7] was 19%. For the same molecule, the “Population Tubulin-Different-Phenotype (%)” value [7] was 100%, the “Total Cell Count” value [7] was 171 and the “Population Apoptotic (%)” value [8] was 81%. For the same molecule, the “Population Fragmented Nuclei (%)” value [8] was 11%, the “Population Healthy Nuclei (%)” value [8] was 64% and the “Population Hoechst High Intensity Objects (%)” value [8] was 4%. For the same molecule, the “Population Membrane Permeable-Phenotype (%)” value [8] was 37%, the “Population Mitochondria Different-Phenotype (%)” value [8] was 96% and the “Population Mitotic Cells (%)” value [8] was 18%. For the same molecule, the “Population Normal (%)” value [8] was 95%, the “Population Pyknosed Nuclei (%)” value [8] was 24% and the “Population Tubulin-Different-Phenotype (%)” value [8] was 96%. The “Total Cell Count” value [8] was 72, the “Population Apoptotic (%)” value [9] was 55% and the “Population Fragmented Nuclei (%)” value [9] was 15%. The “Population Healthy Nuclei (%)” value [9] was 63%, the “Population Hoechst High Intensity Objects (%)” value [9] was 3% and the “Population Membrane Permeable-Phenotype (%)” value [9] was 7%. The “Population Mitochondria Different-Phenotype (%)” value [9] was 22%, the “Population Mitotic Cells (%)” value [9] was 44% and the “Population Normal (%)” value [9] was 96%. For the same molecule, the “Population Pyknosed Nuclei (%)” value [9] was 21%, the “Population Tubulin-Different-Phenotype (%)” value [9] was 12% and the “Total Cell Count” value [9] was 117. For the same molecule, the “Population Apoptotic (%)” value [10] was 72%, the “Population Fragmented Nuclei (%)” value [10] was 8% and the “Population Healthy Nuclei (%)” value [10] was 79%. For the same molecule, the “Population Hoechst High Intensity Objects (%)” value [10] was 7%, the “Population Membrane Permeable-Phenotype (%)” value [10] was 11% and the “Population Mitochondria Different-Phenotype (%)” value [10] was 17%. The “Population Mitotic Cells (%)” value [10] was 27%, the “Population Normal (%)” value [10] was 92% and the “Population Pyknosed Nuclei (%)” value [10] was 12%. The “Population Tubulin-Different-Phenotype (%)” value [10] was 19%, the “Total Cell Count” value [10] was 82 and the “Population Apoptotic (%)” value [11] was 95%. The “Population Fragmented Nuclei (%)” value [11] was 33%, the “Population Healthy Nuclei (%)” value [11] was 39% and the “Population Hoechst High Intensity Objects (%)” value [11] was 20%. The “Population Membrane Permeable-Phenotype (%)” value [11] was 68%, the “Population Mitochondria Different-Phenotype (%)” value [11] was 93% and the “Population Mitotic Cells (%)” value [11] was 5%. For the same molecule, the “Population Normal (%)” value [11] was 79%, the “Population Pyknosed Nuclei (%)” value [11] was 26% and the “Population Tubulin-Different-Phenotype (%)” value [11] was 100%. For the same molecule, the “Total Cell Count” value [11] was 221, the “Population Apoptotic (%)” value [12] was 83% and the “Population Fragmented Nuclei (%)” value [12] was 12%. The “Population Healthy Nuclei (%)” value [12] was 72%, the “Population Hoechst High Intensity Objects (%)” value [12] was 11% and the “Population Membrane Permeable-Phenotype (%)” value [12] was 48%. For the same molecule, the “Population Mitochondria Different-Phenotype (%)” value [12] was 89%, the “Population Mitotic Cells (%)” value [12] was 16% and the “Population Normal (%)” value [12] was 88%. For the same molecule, the “Population Pyknosed Nuclei (%)” value [12] was 15%, the “Population Tubulin-Different-Phenotype (%)” value [12] was 89% and the “Total Cell Count” value [12] was 93.
